Source: ChEMBL document CHEMBL3044673, “Design, synthesis and insecticidal activity of novel phenylpyrazoles containing a 2,2,2-trichloro-1-alkoxyethyl moiety” (2010)

Tests used:
Assay type in all cases: functional
[1] = test system: Aphis craccivora; assay: Insecticidal activity against Aphis craccivora (cowpea aphid) infested tender soybean shoots exposed to 10 mg/kg test compound solution assessed as insect mortality measured 24 hr post compound treatment; details: Aphis craccivora, 24 h
Outline: (§1)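 Soybean tender shoots carrying 60 aphids were dipped in test solutions. Solutions were made from a 200 mg L^-1 stock in dimethylformamide, diluted with water containing TW-20. Insects were laboratory-reared, tests were held at 25±1 °C, and mortality was scored.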

[2] = test system: Plutella xylostella; assay: Insecticidal activity against Plutella xylostella (diamondback moth) grown on compound pre-treated fresh cabbage leaves assessed as insect mortality at 10 mg/kg measured 3 days post compound treatment by leaf-dip method; details: Plutella xylostella
Outline: (§2)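 Leaf-dip stomach-toxicity assay on laboratory-reared diamondback moth. Test solutions came from a 200 mg L^-1 stock in dimethylformamide, diluted with water containing TW-20. Control leaves were treated with water and dimethylformamide. Tests were held at 25±1 °C, percentage mortality was scored 3 days after treatment, and each treatment was run three times.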

[3] = test system: Plutella xylostella; assay: Insecticidal activity against Plutella xylostella (diamondback moth) grown on compound pre-treated fresh cabbage leaves assessed as insect mortality at 200 mg/kg measured 3 days post compound treatment by leaf-dip method; outline: as §2
[4] = test system: Aphis craccivora; assay: Insecticidal activity against Aphis craccivora (cowpea aphid) infested tender soybean shoots exposed to 100 mg/kg test compound solution assessed as insect mortality measured 24 hr post compound treatment; outline: as §1
[5] = test system: Culex pipiens pallens; assay: Insecticidal activity against Culex pipiens pallens (mosquito) assessed as insect mortality at 25 ug/kg measured 1 day post compound treatment; details: 24 h
Outline: (§3)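 Fourth-instar Culex pipiens pallens larvae, 20 per test, were laboratory-reared and placed in 100 mL of test solution made by adding 1 mL of compound dilution to 99 mL of water. Tests were held at 25±1 °C, percentage mortality was scored 1 day after treatment, and each test was run three times.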

[6] = test system: Culex pipiens pallens; assay: Insecticidal activity against Culex pipiens pallens (mosquito) assessed as insect mortality at 2.5 ug/kg measured 1 day post compound treatment; details: 24 h; outline: as §3
[7] = test system: Culex pipiens pallens; assay: Insecticidal activity against Culex pipiens pallens (mosquito) assessed as insect mortality at 100 ug/kg measured 1 day post compound treatment; details: Culex pipiens, 24 h; outline: as §3
[8] = test system: Culex pipiens pallens; assay: Insecticidal activity against Culex pipiens pallens (mosquito) assessed as insect mortality at 10 ug/kg measured 1 day post compound treatment; details: 24 h; outline: as §3
[9] = test system: Culex pipiens pallens; assay: Insecticidal activity against Culex pipiens pallens (mosquito) assessed as insect mortality at 5 ug/kg measured 1 day post compound treatment; details: 24 h; outline: as §3
[10] = test system: Aphis craccivora; assay: Insecticidal activity against Aphis craccivora (cowpea aphid) infested tender soybean shoots exposed to 25 mg/kg test compound solution assessed as insect mortality measured 24 hr post compound treatment; outline: as §1
[11] = test system: Aphis craccivora; assay: Insecticidal activity against Aphis craccivora (cowpea aphid) infested tender soybean shoots exposed to 50 mg/kg test compound solution assessed as insect mortality measured 24 hr post compound treatment; outline: as §1
[12] = test system: Plutella xylostella; assay: Insecticidal activity against Plutella xylostella (diamondback moth) grown on compound pre-treated fresh cabbage leaves assessed as insect mortality at 25 mg/kg measured 3 days post compound treatment by leaf-dip method; details: Plutella xylostella; outline: as §2
[13] = test system: Plutella xylostella; assay: Insecticidal activity against Plutella xylostella (diamondback moth) grown on compound pre-treated fresh cabbage leaves assessed as insect mortality at 100 mg/kg measured 3 days post compound treatment by leaf-dip method; outline: as §2
[14] = test system: Culex pipiens pallens; assay: Insecticidal activity against Culex pipiens pallens (mosquito) assessed as insect mortality at 50 ug/kg measured 1 day post compound treatment; details: 24 h; outline: as §3
[15] = test system: Plutella xylostella; assay: Insecticidal activity against Plutella xylostella (diamondback moth) grown on compound pre-treated fresh cabbage leaves assessed as insect mortality at 50 mg/kg measured 3 days post compound treatment by leaf-dip method; outline: as §2
[16] = test system: Aphis craccivora; assay: Insecticidal activity against Aphis craccivora (cowpea aphid) infested tender soybean shoots exposed to 200 mg/kg test compound solution assessed as insect mortality measured 24 hr post compound treatment; outline: as §1
[17] = test system: Aphis craccivora; assay: Insecticidal activity against Aphis craccivora (cowpea aphid) infested tender soybean shoots exposed to 2.5 mg/kg test compound solution assessed as insect mortality measured 24 hr post compound treatment; details: Aphis craccivora, 24 h; outline: as §1
[18] = test system: Aphis craccivora; assay: Insecticidal activity against Aphis craccivora (cowpea aphid) infested tender soybean shoots exposed to 5 mg/kg test compound solution assessed as insect mortality measured 24 hr post compound treatment; details: Aphis craccivora, 24 h; outline: as §1
[19] = test system: Plutella xylostella; assay: Insecticidal activity against Plutella xylostella (diamondback moth) grown on compound pre-treated fresh cabbage leaves assessed as insect mortality at 2.5 mg/kg measured 3 days post compound treatment by leaf-dip method; outline: as §2
[20] = test system: Plutella xylostella; assay: Insecticidal activity against Plutella xylostella (diamondback moth) grown on compound pre-treated fresh cabbage leaves assessed as insect mortality at 5 mg/kg measured 3 days post compound treatment by leaf-dip method; details: Plutella xylostella; outline: as §2
[21] = test system: Mythimna separata; assay: Insecticidal activity against Mythimna separata (Oriental armyworm) grown on compound pre-treated corn leaves assessed as insect mortality at 200 mg/kg measured 3 days post compound treatment by leaf-dip method
[22] = test system: Aphis craccivora; assay: Insecticidal activity against Aphis craccivora (cowpea aphid) infested tender soybean shoots exposed to test compound solution assessed as insect mortality measured 24 hr post compound treatment; outline: as §1

Row | Compound | mortality at 10 mg/kg [1] | mortality at 10 mg/kg [2] | mortality at 200 mg/kg [3] | mortality at 100 mg/kg [4] | mortality at 0.025 mg/kg [5] | mortality at 0.0025 mg/kg [6] | mortality at 0.1 mg/kg [7] | mortality at 0.01 mg/kg [8] | mortality at 0.005 mg/kg [9] | mortality at 25 mg/kg [10] | mortality at 50 mg/kg [11] | mortality at 25 mg/kg [12] | mortality at 100 mg/kg [13] | mortality at 0.05 mg/kg [14] | mortality at 50 mg/kg [15] | mortality at 200 mg/kg [16] | mortality at 2.5 mg/kg [17] | mortality at 5 mg/kg [18] | mortality at 2.5 mg/kg [19] | mortality at 5 mg/kg [20] | also measured
1 | CCSc1c(C#N)nn(-c2c(Cl)cc(C(F)(F)F)cc2Cl)c1NC(OC)C(Cl)(Cl)Cl (stereo not given) | 0% | 0% | 100% | 90% | 100% | 30% | 100% | 100% | 100% | 62% | 80% | 34% | 100% | 100% | 94% | 93% | – | – | – | – | –
2 | CCCOC(Nc1c(SC)c(C#N)nn1-c1c(Cl)cc(C(F)(F)F)cc1Cl)C(Cl)(Cl)Cl (stereo not given) | 21% | 0% | 100% | 100% | 100% | 100% | 100% | 100% | 100% | 43% | 90% | 17% | 100% | 100% | 36% | 100% | 0% | 0% | – | – | –
3 | CCOC(Nc1c(SC)c(C#N)nn1-c1c(Cl)cc(C(F)(F)F)cc1Cl)C(Cl)(Cl)Cl (stereo not given) | 0% | 68% | 100% | 100% | 100% | 80% | 100% | 100% | 100% | 43% | 56% | 84% | 100% | 100% | 100% | 100% | – | 0% | 0% | 43% | –
4 | COC(Nc1c(SC)c(C#N)nn1-c1c(Cl)cc(C(F)(F)F)cc1Cl)C(Cl)(Cl)Cl (stereo not given) | 89% | 86% | 100% | 100% | 100% | 70% | 100% | 100% | 100% | 94% | 100% | 100% | 100% | 100% | 100% | 100% | 0% | 43% | 25% | 76% | –
5 | CC[S+]([O-])c1c(C#N)nn(-c2c(Cl)cc(C(F)(F)F)cc2Cl)c1N (stereo not given) [ETHIPROLE] | 31% | 23% | 100% | 100% | 50% | – | 100% | – | – | 100% | 100% | 69% | 100% | 100% | 100% | 100% | – | 0% | – | 0% | mortality at 200 mg/kg [21]: 0%; LC50 [22]: 11.7263 mg/kg
